{"source": "paper PMC4425738", "about": "(Journal of controlled release : official journal of the …, 2014)", "system": "Human adult epidermal keratinocytes", "test": "Cell internalization in vitro", "format": "cell-based", "how_it_was_run": "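FITC-labelled peptide carrier (1, 4, 7 or 10 mg/mL in medium; 30 or 120 min) on keratinocytes seeded on poly-D-lysine glass dishes, grown 24 h in supplemented EpiLife at 37 °C, 5% CO2. Free-carrier arm: 0.1 mg/mL labelled peptide, 15 min, ± 10 mg/mL unlabelled carrier. Medium-only control. Hoechst 33342 nuclear stain, Trolox-HBSS washes, ethidium bromide to exclude dead cells, then confocal imaging. Mean ± SD.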"}
{"substance": "FITC-AC-TGSTQHQ-CG, Disulfide Bridge 2–10 (disulfide) [FITC-SPACE peptide]", "values": [{"measurement": "increase of uptake by addition of free SPACE peptide", "setting": "15 min, 0.1 mg/mL FITC-SPACE peptide with vs without 10 mg/mL unlabeled SPACE peptide, mean ± SD n=3", "result": "3.9±1.5", "unit": "fold"}, {"measurement": "intracellular localization", "setting": "15 min, 0.1 mg/mL, absence of excess free SPACE peptide", "result": "localized primarily in punctate spots"}, {"measurement": "intracellular localization", "setting": "15 min, 0.1 mg/mL, with 10 mg/mL free SPACE peptide", "result": "cytoplasmic localization"}, {"measurement": "intracellular localization", "setting": "120 min, concentrations of 1–4 mg/mL", "result": "punctate fluorescent spots"}, {"measurement": "intracellular localization", "setting": "120 min, higher concentrations (7, 10 mg/mL)", "result": "diffused throughout the cytoplasm"}]}
